Data on two compounds can be found in ChEMBL document CHEMBL1687928, “Discovery, optimization, and pharmacological characterization of novel heteroaroylphenylureas antagonists of C-C chemokine ligand 2 function” (J Med Chem, 2011).

Data set [1] can be described thus: Aqueous solubility of the compound at pH 1.2. The data set is classed as physicochemical.
Another data set concerns THP-1. The data set can be described thus: Cytotoxicity against human THP1 cells. The data set is classed as cell-based.
In data set [2] the target is C-C chemokine receptor type 2 (Homo sapiens) (UniProt P41597). The data set is classed as cell-based. The following applies: THP-1.
Data set [3] shares this target. The data set is classed as cell-based. The conditions noted are these: HEK293.
The target in data set [4] is T1, C-X-C chemokine receptor type 1 (Homo sapiens) (UniProt P25024).
T1 sequence (whole entry): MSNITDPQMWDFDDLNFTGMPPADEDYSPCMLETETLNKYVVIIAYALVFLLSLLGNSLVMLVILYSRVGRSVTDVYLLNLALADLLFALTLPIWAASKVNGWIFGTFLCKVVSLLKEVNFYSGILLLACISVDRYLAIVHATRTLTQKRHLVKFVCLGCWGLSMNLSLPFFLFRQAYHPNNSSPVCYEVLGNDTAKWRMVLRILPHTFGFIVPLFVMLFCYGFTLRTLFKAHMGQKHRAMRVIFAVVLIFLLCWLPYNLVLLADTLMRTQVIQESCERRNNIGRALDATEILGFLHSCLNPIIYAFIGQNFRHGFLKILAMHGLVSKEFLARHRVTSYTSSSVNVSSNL
The data set is classed as cell-based. The following applies: neutrophils.

Data set [5] in a line: Aqueous solubility of the compound at pH 7.4. The class given is physicochemical.
The target of data set [6] is T2, C-X-C chemokine receptor type 2 (Homo sapiens) (UniProt P25025).
T2 sequence (whole entry): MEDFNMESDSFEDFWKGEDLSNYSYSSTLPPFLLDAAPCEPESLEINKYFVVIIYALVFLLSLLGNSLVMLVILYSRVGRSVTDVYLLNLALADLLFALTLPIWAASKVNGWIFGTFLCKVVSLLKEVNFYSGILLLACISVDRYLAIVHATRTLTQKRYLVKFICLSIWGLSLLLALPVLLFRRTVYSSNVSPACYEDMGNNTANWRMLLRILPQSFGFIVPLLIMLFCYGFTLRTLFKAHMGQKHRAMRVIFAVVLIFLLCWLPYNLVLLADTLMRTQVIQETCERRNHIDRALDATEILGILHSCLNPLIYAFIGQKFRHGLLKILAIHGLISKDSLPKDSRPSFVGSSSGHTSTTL
The data set is classed as cell-based. The following applies: neutrophils.

Data set [7] addresses T3, C5a anaphylatoxin chemotactic receptor 1 (Homo sapiens) (UniProt P21730).
T3 sequence (whole entry): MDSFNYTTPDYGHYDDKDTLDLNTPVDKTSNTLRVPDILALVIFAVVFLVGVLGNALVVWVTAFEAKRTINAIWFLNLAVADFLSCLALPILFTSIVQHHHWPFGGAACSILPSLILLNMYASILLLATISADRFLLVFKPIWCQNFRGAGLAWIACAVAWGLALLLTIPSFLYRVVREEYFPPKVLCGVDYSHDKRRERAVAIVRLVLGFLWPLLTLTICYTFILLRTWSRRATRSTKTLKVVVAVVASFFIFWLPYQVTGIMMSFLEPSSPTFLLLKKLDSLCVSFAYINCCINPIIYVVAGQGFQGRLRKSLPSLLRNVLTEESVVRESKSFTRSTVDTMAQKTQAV
The class given is cell-based. The following applies: CHO.

For data set [8], the target named is C-C chemokine receptor type 2 (Homo sapiens) (UniProt P41597). In words: Antagonist activity at CCR2 in human THP1 cells assessed as inhibition of CCL2-induced calcium flux at 50 uM. The data set is classed as functional, cell-based. The conditions noted are these: THP-1. The method, boiled down: (§1)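 THP-1 cells in serum-free RPMI 1640 were loaded with 3 μM Fluo-3AM plus 0.1% F127 for 30 min at 37 °C. After washing, cells were resuspended at 5 × 10^6 cells/mL and kept at room temperature. They were pretreated 30 min with compound or DMSO, then stimulated with 100 ng/mL hCCL2. Fluorescence was read by flow cytometry at baseline for 15 s, then from 20 to 120 s. Inhibition is given as % of DMSO control.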

For data set [9] the target is unchanged. In words: Antagonist activity at CCR2 in human THP1 cells assessed as inhibition of CCL2-induced calcium flux. The class given is functional, cell-based. The conditions noted are these: THP-1. An outline of the steps:
as §1

Values after ≈ are worked out from the molar mass of the structure shown. Active and inactive are the calls of the source. The rule behind the calls is not given here. Where only a bound is given, the exact number is not on record here.

Sequence of C-C chemokine receptor type 2 (Homo sapiens) (P41597 whole entry, looked up): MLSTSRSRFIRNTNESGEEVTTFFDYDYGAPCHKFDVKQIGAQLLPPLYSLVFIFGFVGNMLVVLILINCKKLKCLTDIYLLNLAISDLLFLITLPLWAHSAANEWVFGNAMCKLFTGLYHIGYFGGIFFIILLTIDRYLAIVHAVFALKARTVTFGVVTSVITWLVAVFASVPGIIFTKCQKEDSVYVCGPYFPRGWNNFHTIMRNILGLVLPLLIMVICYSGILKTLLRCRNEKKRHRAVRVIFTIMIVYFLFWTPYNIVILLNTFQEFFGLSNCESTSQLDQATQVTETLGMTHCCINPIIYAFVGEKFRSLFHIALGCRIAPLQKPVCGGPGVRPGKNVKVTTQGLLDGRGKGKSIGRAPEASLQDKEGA

In the case of `Cc1nn(C)c2ncc(C(=O)NC(=O)Nc3ccc(F)c(C(F)(F)F)c3)cc12`, the solubility in data set [1] came out at 3.9 µg/mL (≈ 9.87 µM); in [5] it was 5 µg/mL (≈ 12.6 µM). Besides, the cytotoxic concentration (CC50) in the data set on THP-1 was greater than 50 µM. Moreover, the outcome in data set [2], in [3], in data set [4], in [6] and in data set [7] was inactive.
With `O=C(NC(=O)c1ccc2c(c1)OCO2)Nc1ccc(O)c(Cl)c1`, the result in [8] was Active. Also, the half-maximal cytotoxic concentration (CC50) in the data set on THP-1 was greater than 50 µM. In addition, the result in data set [2] and in data set [3] was inactive. Also, the Activity result in data set [9] was “Dose-dependent effect”.

In general, solubility refers to the dissolved amount per volume that the medium holds. Usually CC50 stands for the concentration at which the toxic effect on the cells reaches its halfway point.
